Assays:
Mus musculus [1] = species: Mus musculus; assay: Cell growth at 34 MicroM concentration in mice; type: functional
Summary of the method: (§1)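 B16 BL6 cells (3×10^5) were precultured 24 h in DMEM/FBS at 37 °C, 5% CO2, then incubated with or without compound for 72 or 24 h under the same conditions. After 0.05% trypsin/0.02% EDTA release, cells were suspended in 1 mL divalent cation-free DPBS and reported as cells per mL before tail-vein injection into BDF1 mice.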

Mus musculus [2] = species: Mus musculus; assay: Number of tumor nodules at 103 uM of compound in mice(Range 136-64 ); type: functional
Summary of the method: (§2)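 B16 BL6 cells (3×10^5) were precultured 24 h in DMEM/FBS (37 °C, 5% CO2), then exposed to compound for 72 or 24 h. Cells were detached with 0.05% trypsin/0.02% EDTA, and 1×10^5 cells in 0.1 mL cation-free DPBS were injected into the tail vein of female BDF1 mice (7 weeks, five per group).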

Mus musculus [3] = species: Mus musculus; assay: Number of tumor nodules at 34 uM of compound in mice(Range 169-115 ); type: functional; summary of the method: as §2
Mus musculus [4] = species: Mus musculus; assay: % inhibition of metastasis at 172 uM in mice; type: functional; summary of the method: as §2
Mus musculus [5] = species: Mus musculus; assay: % inhibition of metastasis at 103 uM in mice; type: functional; summary of the method: as §2
Mus musculus [6] = species: Mus musculus; assay: Cell growth at 103 uM concentration in mice; type: functional; summary of the method: as §1
Mus musculus [7] = species: Mus musculus; assay: Cell growth at 172 uM concentration in mice; type: functional; summary of the method: as §1
Mus musculus [8] = species: Mus musculus; assay: % inhibition of metastasis at 34 uM in mice; type: functional; summary of the method: as §2
Mus musculus [9] = species: Mus musculus; assay: Number of tumor nodules at 172 uM of compound in mice(Range 136-84 ); type: functional; summary of the method: as §2
Mus musculus [10] = species: Mus musculus; assay: Number of tumor nodules at 103 uM of compound in mice(Range 160-114 ); type: functional; summary of the method: as §2
Mus musculus [11] = species: Mus musculus; assay: Number of tumor nodules at 172 uM of compound in mice(Range 118-23); type: functional; summary of the method: as §2
Mus musculus [12] = species: Mus musculus; assay: Number of tumor nodules at 34 uM of compound in mice(Range 165-133 ); type: functional; summary of the method: as §2
Mus musculus [13] = species: Mus musculus; assay: Cell growth at 34 uM concentration in mice; type: functional; summary of the method: as §1
Mus musculus [14] = species: Mus musculus; assay: Cell growth at 145 uM concentration in mice; type: functional; summary of the method: as §1
Mus musculus [15] = species: Mus musculus; assay: Number of tumor nodules at 29 uM of compound in mice(Range 200-270 ); type: functional; summary of the method: as §2
Mus musculus [16] = species: Mus musculus; assay: % inhibition of metastasis at 87 uM in mice; type: functional; summary of the method: as §2
Mus musculus [17] = species: Mus musculus; assay: % inhibition of metastasis at 29 uM in mice; type: functional; summary of the method: as §2
Mus musculus [18] = species: Mus musculus; assay: % inhibition of metastasis at 145 uM in mice; type: functional; summary of the method: as §2
Mus musculus [19] = species: Mus musculus; assay: Number of tumor nodules at 87 uM of compound in mice(Range 122-237 ); type: functional; summary of the method: as §2
Mus musculus [20] = species: Mus musculus; assay: Cell growth at 29 MicroM concentration in mice; type: functional; summary of the method: as §1
Mus musculus [21] = species: Mus musculus; assay: Cell growth at 87 uM concentration in mice; type: functional; summary of the method: as §1
Mus musculus [22] = species: Mus musculus; assay: Number of tumor nodules at 145 uM of compound in mice(Range 5-97 ); type: functional; summary of the method: as §2
B16 [23] = assay: Compound was tested in vitro, for inhibitory effect on B16BL6 cell invasion, by incubating with 518 uM of compound for 4 hr; type: functional, Mus musculus
Summary of the method: (§3)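 B16 BL6 cells were cultured with compound for 72 or 24 h at 37 °C, then lifted with 0.08% sodium citrate (10 min, 37 °C), washed twice and resuspended at 1×10^6/mL in RPMI 1640 + 0.1% BSA. 100 μL went onto filters coated with 5 μg Matrigel then 10 μg laminin, with the same medium below. Incubation was 3 or 4 h at 37 °C, 5% CO2. Filters were wiped, methanol-fixed and hematoxylin-stained; invaded cells were counted in five 0.3 mm² fields (200×). Triplicates, mean ± SD; % inhibition is versus untreated cells.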

B16 [24] = assay: Compound was tested in vitro, for inhibitory effect on B16BL6 cell invasion, by incubating with 129 uM of compound for 4 hr; type: functional, Mus musculus; summary of the method: as §3
Mus musculus [25] = species: Mus musculus; assay: Number of tumor nodules at 26 uM of compound in mice(Range 148-276 ); type: functional; summary of the method: as §2
Mus musculus [26] = species: Mus musculus; assay: % inhibition of metastasis at 26 uM in mice; type: functional; summary of the method: as §2
Mus musculus [27] = species: Mus musculus; assay: % inhibition of metastasis at 129 uM in mice; type: functional; summary of the method: as §2
Mus musculus [28] = species: Mus musculus; assay: Cell growth at 78 uM concentration in mice; type: functional; summary of the method: as §1
B16 [29] = assay: Compound was tested in vitro, for inhibitory effect on B16BL6 cell invasion, by incubating with 258 uM of compound for 4 hr; type: functional, Mus musculus; summary of the method: as §3
Mus musculus [30] = species: Mus musculus; assay: % inhibition of metastasis at 78 uM in mice; type: functional; summary of the method: as §2
Mus musculus [31] = species: Mus musculus; assay: Number of tumor nodules at 129 uM of compound in mice(Range 13-87 ); type: functional; summary of the method: as §2
Mus musculus [32] = species: Mus musculus; assay: Cell growth at 129 uM concentration in mice; type: functional; summary of the method: as §1
Mus musculus [33] = species: Mus musculus; assay: Cell growth at 26 uM concentration of the compound; type: functional; summary of the method: as §1
B16 [34] = assay: Number of cells invaded in cell invasion assay by incubating with 258 uM of compound for 4 hr; type: functional, Mus musculus; summary of the method: as §3
B16 [35] = assay: Number of cells invaded in cell invasion assay by incubating with 518 uM of compound for 4 hr; type: functional, Mus musculus; summary of the method: as §3
B16 [36] = assay: Number of cells invaded in cell invasion assay by incubating with 129 uM of compound for 4 hr; type: functional, Mus musculus; summary of the method: as §3
Mus musculus [37] = species: Mus musculus; assay: Number of tumor nodules at 78 uM of compound in mice(Range 89-120 ); type: functional; summary of the method: as §2
Mus musculus [38] = species: Mus musculus; assay: Cell growth at 30 uM concentration in mice; type: functional; summary of the method: as §1
B16 [39] = assay: Compound was tested in vitro, for inhibitory effect on B16BL6 cell invasion, by incubating with 870 uM of compound for 3 hr; type: functional, Mus musculus; summary of the method: as §3
Mus musculus [40] = species: Mus musculus; assay: Cell growth at 150 uM concentration in mice; type: functional; summary of the method: as §1
Mus musculus [41] = species: Mus musculus; assay: Number of tumor nodules at 30 uM of compound in mice(Range 129-54 ); type: functional; summary of the method: as §2
Mus musculus [42] = species: Mus musculus; assay: % inhibition of metastasis at 150 uM in mice; type: functional; summary of the method: as §2
Mus musculus [43] = species: Mus musculus; assay: % inhibition of metastasis at 90 uM in mice; type: functional; summary of the method: as §2
Mus musculus [44] = species: Mus musculus; assay: Number of tumor nodules at 150 uM of compound in mice(Range 9-1 ); type: functional; summary of the method: as §2
B16 [45] = assay: Compound was tested in vitro, for inhibitory effect on B16BL6 cell invasion, by incubating with 580 uM of compound for 3 hr; type: functional, Mus musculus; summary of the method: as §3
B16 [46] = assay: Number of cells invaded in cell invasion assay by incubating with 580 uM of compound for 3 hr; type: functional, Mus musculus; summary of the method: as §3
Mus musculus [47] = species: Mus musculus; assay: Cell growth at 90 uM concentration in mice; type: functional; summary of the method: as §1
B16 [48] = assay: Number of cells invaded in cell invasion assay by incubating with 870 uM of compound for 3 hr; type: functional, Mus musculus; summary of the method: as §3
Mus musculus [49] = species: Mus musculus; assay: Number of tumor nodules at 90 uM of compound in mice(Range 20-7 ); type: functional; summary of the method: as §2
Mus musculus [50] = species: Mus musculus; assay: % inhibition of metastasis at 30 uM in mice; type: functional; summary of the method: as §2

CC(=O)N[C@H]1NC[C@@H](C(=O)O)[C@H](N)[C@@H]1O
No. of cells (Mus musculus [1]): 1.6e+07 mL | No. of lung metastasis (Mus musculus [2]): 108.8 | No. of lung metastasis (Mus musculus [3]): 145.2 | Inhibition (Mus musculus [4]): 30.9% | Inhibition (Mus musculus [5]): 26.6% | No. of cells (Mus musculus [6]): 2.1e+07 mL | No. of cells (Mus musculus [7]): 1.6e+07 mL | Inhibition (Mus musculus [8]): 1.4% | No. of lung metastasis (Mus musculus [9]): 101.6

CC(=O)N[C@H]1NC[C@@H](C(=O)O)[C@H](N)[C@H]1O
No. of lung metastasis (Mus musculus [10]): 129.4 | No. of lung metastasis (Mus musculus [11]): 82 | No. of lung metastasis (Mus musculus [12]): 147.2 | No. of cells (Mus musculus [13]): 1.4e+07 mL | Inhibition (Mus musculus [4]): 44.3% | Inhibition (Mus musculus [5]): 12.1% | No. of cells (Mus musculus [6]): 1.4e+07 mL | No. of cells (Mus musculus [7]): 1.8e+07 mL | Inhibition (Mus musculus [8]): 0%

NC1C(C(=O)O)CNC(NC(=O)C(F)(F)F)C1O (stereo not given)
No. of cells (Mus musculus [14]): 1.4e+06 mL | No. of lung metastasis (Mus musculus [15]): 245.4 | Inhibition (Mus musculus [16]): 38.1% | Inhibition (Mus musculus [17]): 3.8% | Inhibition (Mus musculus [18]): 75.5% | No. of lung metastasis (Mus musculus [19]): 157.8 | No. of cells (Mus musculus [20]): 1.6e+06 mL | No. of cells (Mus musculus [21]): 1.6e+06 mL | No. of lung metastasis (Mus musculus [22]): 62.4

N=C(N)NC1C(C(=O)O)CNC(NC(=O)C(F)(F)F)C1O (stereo not given)
Inhibition (B16 [23]): 63.9% | Inhibition (B16 [24]): 61.1% | No. of lung metastasis (Mus musculus [25]): 219 | Inhibition (Mus musculus [26]): 14.1% | Inhibition (Mus musculus [27]): 81% | No. of cells (Mus musculus [28]): 1.3e+06 mL | Inhibition (B16 [29]): 44.4% | Inhibition (Mus musculus [30]): 58.8% | No. of lung metastasis (Mus musculus [31]): 48.4 | No. of cells (Mus musculus [32]): 1.5e+06 mL | No. of cells (Mus musculus [33]): 1.9e+06 mL | No. of invaded cells (B16 [34]): 1.3 | No. of invaded cells (B16 [35]): 0.9 | No. of invaded cells (B16 [36]): 0.9 | No. of lung metastasis (Mus musculus [37]): 105.6

CC(=O)NC1NCC(C(=O)O)C(N=C(N)N)C1O (stereo not given)
No. of cells (Mus musculus [38]): 1.9e+07 mL | Inhibition (B16 [39]): 58.9% | No. of cells (Mus musculus [40]): 1.9e+07 mL | No. of lung metastasis (Mus musculus [41]): 88.2 | Inhibition (Mus musculus [42]): 97% | Inhibition (Mus musculus [43]): 91% | No. of lung metastasis (Mus musculus [44]): 4.4 | Inhibition (B16 [45]): 44.8% | No. of invaded cells (B16 [46]): 23.7 | No. of cells (Mus musculus [47]): 1.7e+07 mL | No. of invaded cells (B16 [48]): 17.7 | No. of lung metastasis (Mus musculus [49]): 13.2 | Inhibition (Mus musculus [50]): 40.1%

Reference: ChEMBL document CHEMBL1130116, “Synthesis and antimetastatic activity of L-iduronic acid-type 1-N-iminosugars” (1997)
